# Assays:
# Neisseria gonorrhoeae = assay: Antibacterial activity against beta lactamase positive Neisseria gonorrhoeae ATCC 31426 by oxidase test; type: functional
# How it was run: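 Agar dilution MIC on GC agar with 1% isovitalex containing increasing compound concentrations. Plates inoculated with about 1×10^4 CFU (5 µL). MIC is the lowest concentration that inhibited growth, with growth confirmed by oxidase test. Run in duplicate, repeated at least three times.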
# Klebsiella pneumoniae [1] = assay: Antibacterial activity against ESBL positive Klebsiella pneumoniae ATCC 700603 after 24 hrs by resazurin dye based microdilution assay; type: functional; conditions: Klebsiella pneumoniae, 700603, 24 h
# How it was run: (§1)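 MIC taken as the lowest concentration giving visible inhibition and/or by resazurin (1 mg/mL). Gentamicin was the control. Run in duplicate, repeated at least three times.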
# Leishmania panamensis = assay: Antileshmanial activity against EpiR/GFP fused Leishmania panamensis MHOM/CO/87/UA140 intracellular amastigotes infected in human […] cells after 72 hrs by flow cytometric method; type: functional, cell-based; conditions: MHOM/CO/87/UA140, 72 h
# How it was run: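 PMA-treated U-937 cells (3 × 10^5 cells/mL) infected with stationary-phase GFP L. panamensis promastigotes (15:1), 3 h at 34 °C, then washed. After 24 h, compounds added at 50, 12.5, 3.125 and 0.78 µg/mL for 72 h at 37 °C. EC50 by Probit; triplicate, two experiments.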
# Trypanosoma cruzi = assay: Antitrypanosomal activity against Trypanosoma cruzi Tulahuen intracellular amastigote harboring LacZ infected in human U937 cells after 72 hrs by CPRG/Nonidet reagent based spectrophotometric method; type: functional, cell-based; conditions: U-937, 72 h
# How it was run: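 U-937 cells at 2.5 × 10^5 cells/mL in RPMI-1640 with 10% serum and 0.1 µg/mL PMA were infected with β-galactosidase-transfected Tulahuen epimastigotes at 5 parasites per cell. Infected cells were exposed to 50, 12.5, 3.125 and 0.78 µg/mL for 72 h. CPRG (100 uM) and 0.1% Nonidet P-40 were added for 3 h, read at 570 nm. EC50 by Probit. Triplicate, at least two experiments; benznidazole as reference.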
# Candida albicans [2] = assay: Growth inhibition of Candida albicans ATCC 10231 at 125 ug/ml incubated for 48 hrs under dark condition by broth microdilution method relative to control; type: functional; conditions: ATCC 10231, 48 h, read-out: GI
# How it was run: (§2)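 CLSI M27-A3 broth microdilution in RPMI-1640, DMSO ≤1%. Inoculum 1-5 × 10^3 CFU/mL. Incubated 48 h at 30 °C, dark. % inhibition = 100 − (OD405 test − sterility control)/(OD405 growth control − sterility control), with growth and sterility control wells. Triplicate.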
# Candida albicans [3] = assay: Antifungal activity against Candida albicans ATCC 10231 incubated for 48 hrs under dark condition by broth microdilution method; type: functional; conditions: ATCC 10231, 48 h
# How it was run: (§3)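 CLSI M27-A3 broth microdilution in RPMI-1640, DMSO ≤1%, compounds at 250-0.98 µg/mL final. Inoculum 1-5 × 10^3 CFU/mL. Incubated 48 h at 30 °C in a moist dark chamber, read at OD405. MIC80 and MIC50 taken from % inhibition dose-response curves (mean ± SEM, triplicate). Amphotericin B was the positive control.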
# Cryptococcus neoformans [4] = assay: Growth inhibition of Cryptococcus neoformans ATCC 32264 at 250 ug/ml incubated for 48 hrs under dark condition by broth microdilution method relative to control; type: functional; conditions: ATCC 32264, 48 h, read-out: GI; how it was run: as §2
# Cryptococcus neoformans [5] = assay: Growth inhibition of Cryptococcus neoformans ATCC 32264 at 62.5 ug/ml incubated for 48 hrs under dark condition by broth microdilution method relative to control; type: functional; conditions: ATCC 32264, 48 h, read-out: GI; how it was run: as §2
# Escherichia coli = assay: Antibacterial activity against Escherichia coli ATCC 25922 after 24 hrs by resazurin dye based microdilution assay; type: functional; conditions: ATCC 25922, 24 h; how it was run: as §1
# Candida albicans [6] = assay: Growth inhibition of Candida albicans ATCC 10231 at 62.5 ug/ml incubated for 48 hrs under dark condition by broth microdilution method relative to control; type: functional; conditions: ATCC 10231, 48 h, read-out: GI; how it was run: as §2
# Cryptococcus neoformans [7] = assay: Antifungal activity against Cryptococcus neoformans ATCC 32264 incubated for 48 hrs under dark condition by broth microdilution method; type: functional; conditions: ATCC 32264, 48 h; how it was run: as §3
# Cryptococcus neoformans [8] = assay: Growth inhibition of Cryptococcus neoformans ATCC 32264 at 3.4 ug/ml incubated for 48 hrs under dark condition by broth microdilution method relative to control; type: functional; conditions: ATCC 32264, 48 h, read-out: GI
# Candida albicans [9] = assay: Growth inhibition of Candida albicans ATCC 10231 at 3.4 ug/ml incubated for 48 hrs under dark condition by broth microdilution method relative to control; type: functional; conditions: ATCC 10231, 48 h, read-out: GI
# U-937 = assay: Cytotoxicity against human U937 cells after 72 hrs by MTT assay; type: cell-based; conditions: u-937, 72 h
# How it was run: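 Exponentially growing U-937 at 1 × 10^5 cells/mL in RPMI-1640 with 10% FBS were exposed to 200, 50, 12.5 and 3.125 µg/mL for 72 h at 37 °C, 5% CO2. MTT for 3 h, stopped with isopropanol/SDS, formazan read at 570 nm, blank-corrected. LC50 by Probit from % viability against untreated cells. Triplicate, at least two independent experiments.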
# Candida albicans [10] = assay: Growth inhibition of Candida albicans ATCC 10231 at 250 ug/ml incubated for 48 hrs under dark condition by broth microdilution method relative to control; type: functional; conditions: ATCC 10231, 48 h, read-out: GI; how it was run: as §2
# Candida albicans [11] = assay: Growth inhibition of Candida albicans ATCC 10231 at 15.62 ug/ml incubated for 48 hrs under dark condition by broth microdilution method relative to control; type: functional; conditions: ATCC 10231, 48 h, read-out: GI; how it was run: as §2
# Candida albicans [12] = assay: Growth inhibition of Candida albicans ATCC 10231 at 7.8 ug/ml incubated for 48 hrs under dark condition by broth microdilution method relative to control; type: functional; conditions: ATCC 10231, 48 h, read-out: GI; how it was run: as §2
# Cryptococcus neoformans [13] = assay: Growth inhibition of Cryptococcus neoformans ATCC 32264 at 15.62 ug/ml incubated for 48 hrs under dark condition by broth microdilution method relative to control; type: functional; conditions: ATCC 32264, 48 h, read-out: GI; how it was run: as §2
# Plasmodium falciparum = assay: Antiplasmodial activity against chloroquine-sensitive Plasmodium falciparum 3D7 assessed as reduction in parasitic LDH activity after 48 hrs by Malstat reagent based […] method; type: functional; conditions: 3D7, 48 h
# How it was run: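 Unsynchronized P. falciparum 3D7 at 0.5% parasitemia and 1% hematocrit in RPMI with 3% Albumax II. Exposed to 100, 25, 6.25 and 1.56 µg/mL for 48 h at 37 °C under 90% N2/5% CO2/5% O2. After three freeze-thaw cycles, LDH measured with Malstat and NBT/PES, 1 h in the dark, read at 650 nm. IC50 by Probit; triplicate, ≥2 experiments.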
# Cryptococcus neoformans [14] = assay: Growth inhibition of Cryptococcus neoformans ATCC 32264 at 31.25 ug/ml incubated for 48 hrs under dark condition by broth microdilution method relative to control; type: functional; conditions: ATCC 32264, 48 h, read-out: GI; how it was run: as §2
# Staphylococcus aureus [15] = assay: Antibacterial activity against vancomycin-intermediate Staphylococcus aureus after 24 hrs by resazurin dye based microdilution assay; type: functional; how it was run: as §1
# Candida albicans [16] = assay: Growth inhibition of Candida albicans ATCC 10231 at 31.25 ug/ml incubated for 48 hrs under dark condition by broth microdilution method relative to control; type: functional; conditions: ATCC 10231, 48 h, read-out: GI; how it was run: as §2
# Staphylococcus aureus [17] = assay: Antibacterial activity against methicillin-resistant Staphylococcus aureus ATCC 43300 after 24 hrs by resazurin dye based microdilution assay; type: functional; conditions: ATCC 43300, 24 h
# How it was run: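 Broth microdilution in Mueller Hinton broth, inoculum 5 × 10^5 – 8 × 10^5. Compound stocks diluted in MHB with 5% DMSO and 0.1% Tween 80. Incubation 24 h at 35-37 °C. MIC is the lowest concentration with visible growth inhibition and/or by resazurin (1 mg/mL) read-out. Gentamicin as control. Run in duplicate, replicated at least three times.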
# Cryptococcus neoformans [18] = assay: Growth inhibition of Cryptococcus neoformans ATCC 32264 at 125 ug/ml incubated for 48 hrs under dark condition by broth microdilution method relative to control; type: functional; conditions: ATCC 32264, 48 h, read-out: GI; how it was run: as §2
# Klebsiella pneumoniae [19] = assay: Antibacterial activity against carbapenemase positive Klebsiella pneumoniae BAA 1705 after 24 hrs by resazurin dye based microdilution assay; type: functional; conditions: BAA 1705, 24 h; how it was run: as §1
# Cryptococcus neoformans [20] = assay: Growth inhibition of Cryptococcus neoformans ATCC 32264 at 7.8 ug/ml incubated for 48 hrs under dark condition by broth microdilution method relative to control; type: functional; conditions: ATCC 32264, 48 h, read-out: GI; how it was run: as §2
# Pseudomonas aeruginosa = assay: Antibacterial activity against Pseudomonas aeruginosa ATCC 27853 after 24 hrs by resazurin dye based microdilution assay; type: functional; conditions: ATCC 27853, 24 h; how it was run: as §1
# Staphylococcus aureus [21] = assay: Antibacterial activity against methicillin-sensitive Staphylococcus aureus ATCC 25923 after 24 hrs by resazurin dye based microdilution assay; type: functional; conditions: ATCC 25923, 24 h; how it was run: as §1
smiles,measurement,setting,value
Clc1ccc2c(Nc3cccc(C4CC(c5ccccc5)=NN4c4ccccc4)c3)ccnc2c1 (stereo not given),MIC,Neisseria gonorrhoeae,> 1000 µg/mL
same,MIC,Klebsiella pneumoniae [1],> 1000 µg/mL
same,EC50,Leishmania panamensis,22.7 µg/mL
same,EC50,Trypanosoma cruzi,39.2 µg/mL
same,inhibition of growth at 125 µg/mL,Candida albicans [2],32.4%
same,MIC50,Candida albicans [3],250 µg/mL
same,MIC80,Candida albicans [3],≥ 250 µg/mL
same,inhibition of growth at 250 µg/mL,Cryptococcus neoformans [4],52.3%
same,inhibition of growth at 62.5 µg/mL,Cryptococcus neoformans [5],20.5%
same,MIC,Escherichia coli,> 1000 µg/mL
same,inhibition of growth at 62.5 µg/mL,Candida albicans [6],20.1%
same,MIC50,Cryptococcus neoformans [7],250 µg/mL
same,MIC80,Cryptococcus neoformans [7],≥ 250 µg/mL
same,inhibition of growth at 3.4 µg/mL,Cryptococcus neoformans [8],9.75%
same,inhibition of growth at 3.4 µg/mL,Candida albicans [9],3.1%
same,LC50,U-937,> 200 µg/mL
same,inhibition of growth at 250 µg/mL,Candida albicans [10],53%
same,inhibition of growth at 15.62 µg/mL,Candida albicans [11],8.69%
same,inhibition of growth at 7.8 µg/mL,Candida albicans [12],5.03%
same,inhibition of growth at 15.62 µg/mL,Cryptococcus neoformans [13],18.4%
same,EC50,Plasmodium falciparum,13.4 µg/mL
same,inhibition of growth at 31.25 µg/mL,Cryptococcus neoformans [14],20.4%
same,MIC,Staphylococcus aureus [15],> 1000 µg/mL
same,inhibition of growth at 31.25 µg/mL,Candida albicans [16],11%
same,MIC,Staphylococcus aureus [17],> 1000 µg/mL
same,inhibition of growth at 125 µg/mL,Cryptococcus neoformans [18],26.5%
same,MIC,Klebsiella pneumoniae [19],> 1000 µg/mL
same,inhibition of growth at 7.8 µg/mL,Cryptococcus neoformans [20],13.6%
same,MIC,Pseudomonas aeruginosa,> 1000 µg/mL
same,MIC,Staphylococcus aureus [21],> 1000 µg/mL

# Reference: ChEMBL document CHEMBL4038284, “Synthesis of novel quinoline-based 4,5-dihydro-1H-pyrazoles as potential anticancer, antifungal, antibacterial and antiprotozoal agents” (Eur J Med Chem, 2017)
